KCC2 mod: KCC2 cotransporter modulators, thallium flux, primary screen, cell-based, HEK293 KCC2, FluoZin-2 fluorescence, MLSMR; KCC2 cells, thallium flux FluoZin-2 fluorescence; AID 1456, 2008; 190,000 compounds, 2.2% hits; B-score of Tl+ flux slope (higher = more flux/activation; lower = inhibition) at 10 µM; Solute carrier family 12 member 5 (Homo sapiens), Q9H2X9;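 active = thallium flux slope and its plate-corrected score both differing from the plate sample mean at a set confidence after two filtering rounds, in either direction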;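 also: slope of fluorescence scaled to starting intensity during 10 to 20 s after thallium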
RAM inhibit: inhibitors of the yeast RAM network, primary screen, dse1pr::URA3 reporter, 5-FOA selection; S. cerevisiae dse1pr::URA3 reporter, 5-FOA growth OD615, 2 d; analog-sensitive cbk1-as2 kinase mutant strain; inhibition, % at 50 µM; 190,000 compounds, 1.8% hits; AID 868, 2007;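 active = inhibition above a set limit, 3 SD over mean compound inhibition, cut at about 8.4% in these data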;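 also: 0% = DMSO-only wells with no growth and 100% = 10 µM 1-NA-PP1 full growth; inhibition rescues growth on 5-FOA so higher OD means more RAM inhibition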
BB579 growth dn: growth inhibitors of yeast BB579 in restrictive medium, primary screen, yeast lifespan-shortening project, S. cerevisiae; OD615, 48 h; inhibition, % at 10 µM; 140,000 compounds, 0.51% hits;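 active = inhibition above a set limit, 3 SD over the mean compound inhibition, cut at about 44% in these data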
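test system = yeast BB579 (DeaD) | buffer or medium = restrictive CSMM-D medium | doses = single compound dose of 10 µM, 0.25% DMSO final | times = 4 h preincubation and 48 h exposure at 30 °C | technique = culture absorbance at 615 nm | benchmarks = amphotericin B 10 µg/mL, positive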
Yeast life ext: compounds extending yeast replicative lifespan, primary screen, S. cerevisiae, OD615. inhibition of the nicotinamide effect, % at 10 µM. 130,000 compounds, 0.68% hits. S. cerevisiae growth with nicotinamide; deaD strain in restrictive glucose medium;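 active = inhibition above a set limit, placed 3 SD over the median of all compounds, cut at about 26% in these data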;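 also: 0% = nicotinamide-treated wells and 100% = cells grown without nicotinamide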
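Buffer or medium: CSMM-D glucose medium, restrictive; test system: modified budding yeast, DeaD strain; compound: single dose 10 µM compound, 0.25% DMSO; schedule: culture preincubation 4 h, compound exposure 48 h, both 30 °C; detection: optical density (absorbance) at 615 nm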
WT yeast gro inh: growth inhibition of WT strain, primary screen, mitochondrial fusion inhibitor project, WT and mutant strains, chemical genetic; mitochondrial fusion phenotypic screen; inhibition, % at 10 µM; 190,000 compounds, 2.1% hits; AID 1362, 2008; in the data active = inhibition above about 58%; tested in S. cerevisiae
RAM 5-FOA: 5-FOA growth of efflux-deficient control yeast, dose response, counter-screen for RAM network inhibitor project, S. cerevisiae, OD615. max inhibition, %. S. cerevisiae efflux-deficient reporter strain, 5-FOA growth OD615, 2 days. shares compounds with RAM inhibit. 1,200 tested, under 10 active; call rule not given here;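 also: plate controls were vehicle for no effect and reference inhibitor for full effect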
* = called active by the depositor. Most compounds without a hit are left out; they make up all but 5.5% or so of the library.

CCCCCc1c2c(cc(O)c1C(=O)O)OC(=O)c1c(cc(OC)cc1C(=O)CCCC)O2 was read as KCC2 mod -2.93, RAM inhibit 13.3*, WT yeast gro inh 4.3 and RAM 5-FOA 3.1.
`CC(C)C(c1nnnn1Cc1ccccc1)N(Cc1ccco1)Cc1cccs1` (configuration not stated) gave KCC2 mod -0.411, RAM inhibit 13.2*, BB579 growth dn 4.5, Yeast life ext -7.4, WT yeast gro inh 50.7 and RAM 5-FOA 3.6.
For COC(=O)c1sc(=S)n(-c2cc(F)ccc2F)c1N the results were RAM inhibit -0.9, BB579 growth dn -14.5, Yeast life ext -4.4 and WT yeast gro inh -7.1.
COc1ccc2c(CC(=O)Nc3cccc(S(=O)(=O)N4CCOCC4)c3)coc2c1 was read as KCC2 mod -0.156, RAM inhibit 0.5, BB579 growth dn -41.7, Yeast life ext 9.2 and WT yeast gro inh -0.7.
CC(=O)Nc1ccc(S(=O)(=O)Nc2nc3ccccc3nc2Nc2ccc3ccccc3c2)cc1 was read as KCC2 mod 0.344, RAM inhibit 15.9*, BB579 growth dn -22.5, Yeast life ext 1.6, WT yeast gro inh 10.7 and RAM 5-FOA 2.6.
`COc1ccc2c(c1)CCc1c(C(=O)N3CCOCC3)noc1-2` gave RAM inhibit -0.9, BB579 growth dn -6.5, Yeast life ext -32.4 and WT yeast gro inh 1.4.
For Cc1c(C(=O)N2CCc3ccccc3C2)oc2ccc(S(=O)(=O)N3CC(C)CC(C)C3)cc12 (configuration not stated) the results were KCC2 mod -2.67, RAM inhibit 11.7*, BB579 growth dn -40.9, Yeast life ext 4.7, WT yeast gro inh 30.6 and RAM 5-FOA 9.8.
For CSc1nc(N2CCCC2)c2c(c1C#N)CC(C)(C)OC2 the results were KCC2 mod -1.04, RAM inhibit 0.3, BB579 growth dn 1.0, Yeast life ext -6.6 and WT yeast gro inh 3.6.
For COc1ccc(C(=O)NC(=S)NCc2ccco2)cc1OC the results were RAM inhibit 0.0, BB579 growth dn -4.2, Yeast life ext -19.2 and WT yeast gro inh 14.5.
O=C(COc1ccccc1Cl)Nc1ccc(Cl)cn1 was read as KCC2 mod 0.154, RAM inhibit 4.6, BB579 growth dn -43.7, Yeast life ext -9.2 and WT yeast gro inh 3.9.
O=C(NCc1ccccc1)NC12CC3CC(CC(C3)C1)C2 was read as KCC2 mod -0.648.
Screening CCCCn1nnc(NC(=S)NC(=O)c2ccc(-c3cccc(Cl)c3Cl)o2)n1 returned KCC2 mod 33.6*, RAM inhibit 13.5*, BB579 growth dn -14.3, Yeast life ext 7.6, WT yeast gro inh 77.6* and RAM 5-FOA 4.7.
CCCCOn1c(C)c(C(=O)OCC)c2c3no[n+]([O-])c3ccc21 was read as KCC2 mod -0.311, RAM inhibit 12.1*, BB579 growth dn -40.1, Yeast life ext -19.6, WT yeast gro inh 0.7 and RAM 5-FOA 1.4.
For CC(CCc1ccccc1)NC(=O)CNC(=S)N(Cc1cccs1)C1CCCC1 (configuration not stated) the results were KCC2 mod -2.08, RAM inhibit 11.9*, WT yeast gro inh 28.2 and RAM 5-FOA 4.8.
`COc1cccc(NC(=O)C(NC2CCCC2)c2ccccc2)c1` (configuration not stated) gave KCC2 mod -1.16, RAM inhibit -0.1, BB579 growth dn 0.8, Yeast life ext -0.1 and WT yeast gro inh -16.1.
For O=c1c2ccccc2c(-c2ccccc2)nn1Cc1ccc(Cl)cc1 the results were KCC2 mod -0.0544, RAM inhibit 14.2*, BB579 growth dn -34.2, Yeast life ext -17.0, WT yeast gro inh 50.5 and RAM 5-FOA 1.7.
For Cc1ccc(NC(=O)CN(C)C(=O)CCC(=O)c2cccs2)cc1 the results were KCC2 mod -0.0222, RAM inhibit 1.4, BB579 growth dn -17.5, Yeast life ext -6.2 and WT yeast gro inh -2.8.
For O=C(NCc1ccco1)c1cnn2c(C(F)F)cc(-c3ccccc3)nc12 the results were RAM inhibit 5.3, BB579 growth dn -69.6, Yeast life ext -8.2 and WT yeast gro inh 16.2.
Screening CC(=O)c1cc(C(=O)c2ccccc2)sc1Nc1ccccc1 returned KCC2 mod -1.04, RAM inhibit 11.6*, BB579 growth dn -26.9, Yeast life ext 0.0, WT yeast gro inh 8.3 and RAM 5-FOA 3.1.
`O=C(CSc1ccc(Cl)cc1)N1CCN(c2ccc(Cl)cc2[N+](=O)[O-])CC1` gave RAM inhibit 13.4*, BB579 growth dn -48.6, Yeast life ext 24.4, WT yeast gro inh 3.1 and RAM 5-FOA 4.0.
CCOC(=O)C1(Cc2ccc(OC)cc2)CCN(C(=O)[C@@H]2CCCN2C(C)=O)CC1 was read as KCC2 mod -0.826.
Screening Cc1cc(C(F)(F)F)n(-c2nc(C(=O)Nc3ccccc3Oc3ccccc3)cs2)n1 returned RAM inhibit 4.6, BB579 growth dn -17.4, Yeast life ext 5.5 and WT yeast gro inh 14.2.
For CCOc1ccc(NS(=O)(=O)c2ccc(NC(=S)NC(=O)CC(C)C)cc2)cc1 the results were KCC2 mod 0.0249, RAM inhibit 12.1*, BB579 growth dn -4.1, Yeast life ext -6.9, WT yeast gro inh 79.5* and RAM 5-FOA 2.4.
`O=[N+]([O-])c1ccc(C2Nc3cccc4cccc(c34)N2)cc1` gave KCC2 mod -0.0647, RAM inhibit 11.8*, BB579 growth dn -33.2, Yeast life ext 0.2, WT yeast gro inh 17.1 and RAM 5-FOA 3.1.
Cc1cccc(NC(=S)NC2CCCCCC2)c1C was read as KCC2 mod 0.653, RAM inhibit -1.6, BB579 growth dn -31.5, Yeast life ext 0.3 and WT yeast gro inh 67.2.
`O=C(/C=C/c1ccc(-c2ccccc2[N+](=O)[O-])o1)c1ccccc1` gave KCC2 mod -1.45, RAM inhibit 15.8*, BB579 growth dn -32.7, Yeast life ext -5.7, WT yeast gro inh 40.7 and RAM 5-FOA 3.9.
`O=C(NCCc1cccs1)C1CC(c2c(Cl)cccc2Cl)=NO1` (configuration not stated) gave RAM inhibit 2.2, BB579 growth dn -60.4, Yeast life ext -19.7 and WT yeast gro inh -4.0.

Bioassay records from PubChem BioAssay.
